Activity calls are given as the source filed them. The calls are words filed in the database; no cut-off is given here.

Assay [1] can be described thus: Cytotoxicity against human H1299 cells assessed as cell viability at 1 uM after 48 hrs by MTT assay. In kind it is functional. Conditions: NCI-H1299, 48 h, read-out: Activity. In short, it runs like this: (§1)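 H1299 cells at about 2 × 10³ per well were grown 24 h at 37 °C in 5% CO₂. Compounds were dissolved in DMSO just before use and diluted into complete medium. After 48 h exposure, MTT was added for 4 h at 37 °C, then lysis buffer (20% SDS, 50% DMF) for 16 h at 37 °C. Absorbance was read at 550 nm.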

Assay [2] concerns A498. The experiment in a line: Cytotoxicity against human A498 cells assessed as cell growth level at 10 uM. In kind it is functional.
The target in assay [3] is T1, Telomerase reverse transcriptase (Homo sapiens, UniProt O14746). The experiment in a line: Inhibition of TERT transcriptional activity in human H1299 cells assessed SEAP activity at 10 uM incubated for 24 hrs by SEAP assay. In kind it is cell-based. More on the design: scale not given: the % may be the effect or the level left. In short, it runs like this:
(§2)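 H1299 stable clones carry the hTERT promoter (−3338 to +1 bp) upstream of SEAP, introduced by electroporation and selected with G418. About 2 × 10³ cells per well were grown 24 h at 37 °C, given fresh medium, then drug for 24 h. Collected media were heated at 65 °C for 10 min, mixed with equal SEAP buffer (2 M diethanolamine, 1 mM MgCl₂, 20 mM L-homoarginine) and p-nitrophenyl phosphate at 12 mM final.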

Assay [4] deals with MOLT-4. The assay is described as follows: Cytotoxicity against human MOLT4 cells assessed as cell growth level at 10 uM. The format is functional.
Assay [5] concerns PC-3. The experiment in a line: Growth inhibition of human PC3 cells after 48 hrs by SRB assay. The format is functional, cell-based. Conditions: PC-3, 48 h. The procedure, abridged:
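PC-3 cells were seeded in medium with 5% FBS; after 24 h a plate was fixed with 10% TCA as T₀. Vehicle (0.1% DMSO) or compound was given for 48 h, then cells were TCA-fixed, stained with 0.4% SRB in 1% acetic acid, solubilized in 10 mM Trizma base and read at 515 nm. IC₅₀ is the concentration halving the protein increase seen in controls.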

The target of assay [6] is T1, Telomerase reverse transcriptase. The experiment in a line: Inhibition of TERT activity in human H1299 cells homogenates incubated for 5 mins at 100 uM by TRAP assay. In kind it is cell-free. The procedure, abridged:
(§3)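 Telomerase-active extracts were prepared from H1299 cells, and lysate protein was measured against BSA standards. Compounds were tested in the TRAP assay, with RNase A-treated extracts as negative controls.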

For assay [7] the target is unchanged. The experiment in a line: Inhibition of TERT transcriptional activity in human H1299 cells assessed SEAP activity at 1 uM incubated for 24 hrs by SEAP assay. In kind it is cell-based. More on the design: scale not given: the % may be the effect or the level left. In short, it runs like this: as §2
Assay [8] shares this target. The assay is described as follows: Inhibition of TERT transcriptional activity in human H1299 cells assessed SEAP activity at 100 uM incubated for 24 hrs by SEAP assay. The format is cell-based. More on the design: scale not given: the % may be the effect or the level left. In short, it runs like this: as §2
The nature of assay [9]: Cytotoxicity against human H1299 cells assessed as cell viability at 10 uM after 48 hrs by MTT assay. The format is functional. Conditions: NCI-H1299, 48 h, read-out: Activity. In short, it runs like this:
as §1

Assay [10] concerns the target T1, Telomerase reverse transcriptase. The experiment in a line: Inhibition of TERT activity in human H1299 cells homogenates incubated for 5 mins by TRAP assay. In kind it is cell-free. The procedure, abridged: as §3
For assay [11], the system named is PC-3. The experiment in a line: Cytotoxicity against human PC3 cells assessed as cell growth level at 10 uM. In kind it is functional.
The target of assay [12] is DNA polymerase I, thermostable (Thermus aquaticus) (UniProt P19821). The assay is described as follows: Inhibition of Thermus aquaticus DNA polymerase compound after telomerase extension step and before PCR-amplification step during TRAP assay. In short, it runs like this: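 TRAP-m variant: compounds were added after the telomerase extension step and before PCR amplification, using H1299 telomerase extracts, with RNase A-treated extracts as negative control.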
DNA polymerase I, thermostable (Thermus aquaticus), sequence (P19821 whole entry): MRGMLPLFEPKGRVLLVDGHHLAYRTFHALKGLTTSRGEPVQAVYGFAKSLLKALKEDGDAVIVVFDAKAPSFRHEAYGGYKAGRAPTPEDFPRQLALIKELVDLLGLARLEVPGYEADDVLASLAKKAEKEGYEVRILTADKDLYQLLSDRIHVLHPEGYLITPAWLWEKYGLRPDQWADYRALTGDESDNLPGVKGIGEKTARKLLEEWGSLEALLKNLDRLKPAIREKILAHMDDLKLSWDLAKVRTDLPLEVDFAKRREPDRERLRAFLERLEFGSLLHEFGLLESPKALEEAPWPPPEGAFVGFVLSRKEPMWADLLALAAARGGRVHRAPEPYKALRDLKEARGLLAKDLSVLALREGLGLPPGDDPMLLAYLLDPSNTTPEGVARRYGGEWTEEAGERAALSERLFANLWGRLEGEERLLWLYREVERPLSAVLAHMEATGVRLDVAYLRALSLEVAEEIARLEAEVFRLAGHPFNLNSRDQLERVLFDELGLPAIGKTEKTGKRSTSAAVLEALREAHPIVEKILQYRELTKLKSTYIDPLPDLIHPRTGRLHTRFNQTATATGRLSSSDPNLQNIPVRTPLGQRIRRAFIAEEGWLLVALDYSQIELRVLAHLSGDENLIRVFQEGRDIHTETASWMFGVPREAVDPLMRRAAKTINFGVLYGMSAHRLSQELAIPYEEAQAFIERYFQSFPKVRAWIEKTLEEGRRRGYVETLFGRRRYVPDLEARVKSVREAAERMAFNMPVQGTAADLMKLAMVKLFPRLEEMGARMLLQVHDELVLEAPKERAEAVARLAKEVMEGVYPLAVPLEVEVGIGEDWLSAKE

Assay [13] is described as follows: Cytotoxicity against human NCI-ADR-RES cells assessed as cell growth level at 10 uM. In kind it is functional.
The nature of assay [14]: Cytotoxicity against human H1299 cells assessed as cell viability at 100 uM after 48 hrs by MTT assay. The format is functional. Particulars: NCI-H1299, 48 h, read-out: Activity. In short, it runs like this: as §1
On the technique in general: Formazan colour is commonly taken as a measure of viable cells.

Assay [15] has as its system DU-145. The experiment in a line: Cytotoxicity against human DU145 cells assessed as cell growth level at 10 uM. In kind it is functional.
In assay [16] the test system is SNB-19. The experiment in a line: Cytotoxicity against human SNB19 cells assessed as cell growth level at 10 uM. In kind it is functional.
A short description of assay [17]: Cytotoxicity against human EKVX cells assessed as cell growth level at 10 uM. The format is functional.
For assay [18], the system named is COLO 205. The experiment in a line: Cytotoxicity against human COLO205 cells assessed as cell growth level at 10 uM. The format is functional.

T1 sequence (O14746 whole entry): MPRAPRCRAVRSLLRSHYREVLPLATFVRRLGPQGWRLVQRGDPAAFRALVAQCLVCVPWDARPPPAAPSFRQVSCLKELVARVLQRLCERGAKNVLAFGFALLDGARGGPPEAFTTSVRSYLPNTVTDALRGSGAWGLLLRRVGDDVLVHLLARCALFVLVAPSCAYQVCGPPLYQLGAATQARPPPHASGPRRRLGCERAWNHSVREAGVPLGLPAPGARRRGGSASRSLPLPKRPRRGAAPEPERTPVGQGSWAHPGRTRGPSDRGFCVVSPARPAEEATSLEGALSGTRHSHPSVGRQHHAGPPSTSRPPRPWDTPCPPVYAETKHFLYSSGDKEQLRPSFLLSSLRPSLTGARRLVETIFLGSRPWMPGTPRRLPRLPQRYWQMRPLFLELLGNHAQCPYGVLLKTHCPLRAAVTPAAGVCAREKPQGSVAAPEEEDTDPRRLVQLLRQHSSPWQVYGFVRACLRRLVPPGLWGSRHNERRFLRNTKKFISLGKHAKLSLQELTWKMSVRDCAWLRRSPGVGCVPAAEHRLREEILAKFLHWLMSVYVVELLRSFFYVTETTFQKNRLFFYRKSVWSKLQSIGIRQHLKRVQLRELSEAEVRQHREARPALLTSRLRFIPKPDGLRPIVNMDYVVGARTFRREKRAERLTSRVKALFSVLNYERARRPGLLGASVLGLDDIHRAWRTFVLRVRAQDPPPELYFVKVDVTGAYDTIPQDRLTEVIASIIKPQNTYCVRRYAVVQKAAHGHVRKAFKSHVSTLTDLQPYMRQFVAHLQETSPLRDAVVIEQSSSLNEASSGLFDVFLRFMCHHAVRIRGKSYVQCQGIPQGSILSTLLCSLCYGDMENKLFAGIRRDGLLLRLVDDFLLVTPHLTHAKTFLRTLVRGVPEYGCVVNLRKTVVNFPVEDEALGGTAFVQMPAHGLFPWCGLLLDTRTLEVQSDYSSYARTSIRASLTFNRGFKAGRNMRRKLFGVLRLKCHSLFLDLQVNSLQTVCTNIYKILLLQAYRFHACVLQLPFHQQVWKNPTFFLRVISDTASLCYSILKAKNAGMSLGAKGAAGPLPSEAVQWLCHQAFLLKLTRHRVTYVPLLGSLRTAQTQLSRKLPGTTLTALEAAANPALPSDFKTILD

The IC50 is the concentration at which inhibition is half-maximal. In the case of `CN1CCN(Cc2nc3ccc4c(c3[nH]2)C(=O)c2ccccc2C4=O)CC1`, the viability at 1 µM in assay [1] came out at 87%. The Activity in assay [2] is 69.36%; in assay [3] it was 23%; in [4], -13.44%; in assay [7] it was 106%; in assay [8], 6%; in assay [11] it was 60.08%. The Activity in [13] is listed as 62.93%. The IC50 was 6.5 µM in assay [5] and > 10 µM in assay [10]. The “TERT inhibition (active/not active)” value in [6] was “Active”. Besides, the viability at 10 µM in [9] is 35%. The inhibition result in assay [12] is “inactive”. For the same compound, the viability at 100 µM in assay [14] was determined as 0%.

`O=C1c2ccccc2C(=O)c2c1ccc1nc(CN3CCN(c4ccccn4)CC3)[nH]c21`: in assay [1], the viability at 1 µM turned out to be 91%. For the same compound, the Activity in assay [2] was 68.23%; in assay [3], 57%; in assay [7], 91%; in assay [15], 89.1%; in assay [16], 81%; in [8] it was 1%. For the same compound, the Activity in assay [17] stood at 63%; in assay [11] it was 81.46%. The IC50 in assay [5] was > 30 µM. In [6], the “TERT inhibition (active/not active)” value was “inactive”. Moreover, the viability at 10 µM in [9] was determined as 69%. Moreover, the viability at 100 µM in [14] amounted to 20%.

As for `CCN(CC)Cc1nc2ccc3c(c2[nH]1)C(=O)c1ccccc1C3=O`, the viability at 1 µM in assay [1] was found to be 101%. The Activity in assay [2] was 49.5%; in assay [3], 32%; in [4], -9.43%; in assay [7], 91%; in assay [8], 0%; in assay [18], 81%. Besides, in assay [11], the Activity is 73.54%. For the same compound, the IC50 in assay [5] was 10.3 µM. Further, the “TERT inhibition (active/not active)” value in assay [6] was “inactive”. Moreover, in assay [9], the viability at 10 µM came to 55%. In addition, the viability at 100 µM in assay [14] was 0%.

For `CCN1CCN(Cc2nc3ccc4c(c3[nH]2)C(=O)c2ccccc2C4=O)CC1`, the viability at 1 µM in assay [1] worked out at 86%. Also, the Activity was 14% in assay [3], 92% in assay [7] and 0% in [8]. The IC50 in assay [5] is 6.5 µM; in [10] it was > 10 µM. For the same compound, the “TERT inhibition (active/not active)” value in assay [6] was “Active”. In assay [9], the viability at 10 µM came out at 35%. Also, the inhibition entry in assay [12] was “inactive”. Moreover, in assay [14], the viability at 100 µM came to 0%.
